UPR XBP1 act – activators of adaptive arm of unfolded protein response (XBP1); CHO-XBP1 luciferase reporter, IRE1-XBP1 UPR activation, luminescence; percent of tunicamycin response, DMSO as zero; activation, % at 20 µM; 330,000 compounds, 0.33% hits;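 active means versus positive control, 20 µM dose yields 30% or more activation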;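 further: 100% = tunicamycin at 10 µg/mL and 0% = DMSO only wells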
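Signal: luciferase luminescence; Assay system: CHO-XBP1 luciferase reporter cells; Amount: one thousand reporter cells per well; Dosing: 20 µM single concentration, DMSO 1%; Benchmarks: high control tunicamycin 10 µg/mL final, low control DMSO vehicle only; Schedule: 6 h compound exposure at 37 °C, 5% CO2; Evaluation: percent activation relative to tunicamycin reference.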
CHOP inhibitor – inhibitors of CHOP induction in ER stress response. CHO-K1 CHOP-promoter luciferase, tunicamycin-induced, 15-18 h. inhibition, % at 10 µM. 220,000 compounds, 3.8% hits. AID 2732;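 active means compounds that reduced the stress-induced luciferase reporter signal by more than about 70% of percent inhibition, limit read from the data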;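 further: 0% = tunicamycin plus vehicle and 100% = wells without tunicamycin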
UPR CHOP act – apoptotic UPR (CHOP) activation; CHO-CHOP luciferase reporter, luminescence; percent of tunicamycin response over DMSO baseline; activation, % at 10 µM; 330,000 compounds, 0.34% hits;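 active means at 10 µM dose, activation of 40% or more, normalized to positive control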;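 further: 100% = tunicamycin at 10 µg/mL and 0% = DMSO alone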
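System: CHO-CHOP luciferase reporter cell line | Buffer or medium: F12 medium containing 10% fetal bovine serum | Doses: One dose, 10 µM in 0.5% DMSO | Times: 6 h compound exposure at 37 °C after overnight seeding | Signal: Luciferase luminescence | Read-out: % activation vs tunicamycin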
FXN GAA850 act – frataxin GAA850 promoter activation; 360,000 compounds, 0.56% hits; activation, % at 6 µM; HEK293 lucGAA850 FXN promoter luciferase reporter, 24 h; percent of 10 µM SAHA response;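 active means activation above the average of all compounds screened plus 3 SD, cutoff fixed separately per campaign, cut at about 7.5% in these data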;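 further: 0% = DMSO wells and 100% = 10 µM SAHA wells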
An asterisk follows results filed as active; · = not tested or not shown. Shown is part of a subset that was picked to be rich in hits.

SMILES	UPR XBP1 act	CHOP inhibitor	UPR CHOP act	FXN GAA850 act
CN(C)c1ccc(C(CNS(=O)(=O)c2ccc3ccccc3c2)c2c[nH]c3ccccc23)cc1 (centres undefined)	-0.9	76.0*	0.8	3.4
COc1ccc2c(c1)Cc1sc(NC(=O)c3ccccc3)nc1-2	3.4	84.5*	7.9	3.2
CCOC(=O)C1=C(C)NC(=S)NC1c1ccc(-c2cccc(Cl)c2C)o1 (centres undefined)	-3.4	75.2*	-4.8	1.3
Cc1ccc(-c2nn(-c3ccccc3)cc2/C=N/n2c(-c3cccs3)n[nH]c2=S)cc1	3.1	20.7	2.2	3.2
O=C(CC1CCCCC1)OCn1nnc2ccccc2c1=O	-1.4	82.3*	-0.7	0.2
CC(C)(C)c1ccc(COC(=O)Nc2ccc(F)cc2)cc1	-1.6	77.1*	1.1	4.7
NC(c1csc(Nc2ccc(C(=O)NCCCO)cn2)n1)c1ccccc1Cl (centres undefined)	·	·	·	-0.1
O=C(/C=C/c1ccccc1Cl)OCC(=O)N1CCc2ccccc21	·	·	·	0.0
Cc1ccc(C(=O)Nc2ccccc2C(=O)NCc2ccccc2)cc1	0.6	80.2*	1.2	0.2
Cc1cc(NC(=O)/C(C#N)=C/c2ccc(-c3cccc(C(F)(F)F)c3)o2)n(-c2ccccc2)n1	-0.8	84.8*	0.1	3.1
Cc1nn2c(-n3ccnc3C)c3c(nc2c1-c1ccccc1)CCC3	-1.6	22.6	0.3	0.9
COC(=O)c1c(C)[nH]c(C(=O)CSc2nnnn2-c2ccccc2)c1C	8.6	77.2*	-0.6	2.1
NS(=O)(=O)c1ccc(CCNc2ncnc3c2c(-c2ccccc2)cn3-c2ccc(F)cc2)cc1	1.0	74.6*	-1.0	0.9
NC(=O)c1c(NC(=O)c2ccccc2)sc2c1CCC2	-5.1	·	1.6	3.4
COC(=O)c1c(NC(=O)c2nn(C)cc2Cl)sc2c1CCCC2	5.9	74.2*	-1.5	-2.7
COCCNc1nc(-c2ccccc2CO)c2sc(-c3ccccc3)cc2n1	·	·	·	-2.1
Cc1ccc(NC(=O)CSCC(=O)N(C)Cc2c(F)cccc2Cl)cc1	·	·	·	-0.5
CCCc1c(O)nc(SCC(=O)O)[nH]c1=O	-6.3	75.9*	-0.4	-0.6
CC(C)CC(=O)OCC(=O)Nc1ccccc1Sc1ccccc1	2.0	83.5*	0.3	1.5
COc1ccc(NC(=O)c2cc(C3CCCCN3C(=O)c3ccccc3)on2)c(C)c1 (centres undefined)	·	·	·	-0.2
CCN(CC)c1ccc(NC(=O)Nc2cccc3ccccc23)cc1	1.4	·	5.9	2.9
Cc1ccc2ccccc2c1C(O)c1ncc(-c2ccccc2)[nH]1 (centres undefined)	·	·	·	0.2
CCC(=O)n1nc(NCc2ccccc2OC)nc1NCc1ccccc1OC	-5.3	76.1*	-4.0	0.9
C=CCOc1cccn2c(N(C=O)Cc3ccccc3)c(CC)nc12	·	·	·	-0.4

High-throughput results as filed in PubChem.
